Drawing on ChEMBL document CHEMBL1142488, “Synthesis of N-substituted 5-[2-(N-alkylamino)ethyl]dibenzo[c,h][1,6]naphthyridines as novel topoisomerase I-targeting antitumor agents” (Bioorg Med Chem, 2008), this text covers Activity and IC50 for 8 compounds.

Experiment [1] has as its target T1, DNA topoisomerase 1 (Homo sapiens) (UniProt P11387).
T1 sequence (whole entry): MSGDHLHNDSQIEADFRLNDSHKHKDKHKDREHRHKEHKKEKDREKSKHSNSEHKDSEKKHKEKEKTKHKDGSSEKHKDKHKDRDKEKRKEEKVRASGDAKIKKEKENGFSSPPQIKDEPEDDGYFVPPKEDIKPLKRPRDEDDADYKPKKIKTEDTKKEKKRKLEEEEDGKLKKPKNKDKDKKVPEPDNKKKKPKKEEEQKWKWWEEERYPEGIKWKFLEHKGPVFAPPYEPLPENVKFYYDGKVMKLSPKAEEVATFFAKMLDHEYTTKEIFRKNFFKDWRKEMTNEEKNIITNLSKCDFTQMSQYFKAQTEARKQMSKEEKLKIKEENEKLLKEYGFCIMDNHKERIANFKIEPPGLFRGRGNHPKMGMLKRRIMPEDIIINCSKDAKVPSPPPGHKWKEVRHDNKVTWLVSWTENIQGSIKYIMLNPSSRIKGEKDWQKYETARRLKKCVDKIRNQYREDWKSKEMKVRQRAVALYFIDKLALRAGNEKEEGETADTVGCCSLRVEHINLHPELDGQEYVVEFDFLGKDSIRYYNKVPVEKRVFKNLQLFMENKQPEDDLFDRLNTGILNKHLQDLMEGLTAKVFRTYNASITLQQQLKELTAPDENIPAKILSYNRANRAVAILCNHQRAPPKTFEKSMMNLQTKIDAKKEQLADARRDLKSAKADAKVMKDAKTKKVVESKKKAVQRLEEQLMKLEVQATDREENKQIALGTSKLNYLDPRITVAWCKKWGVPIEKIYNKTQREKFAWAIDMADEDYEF
Briefly: Inhibition of human topoisomerase 1 mediated DNA cleavage assessed as effective drug concentration causing 10% YepG plasmid cleavage relative to camptothecin. The method, boiled down: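 Stopped with SDS and proteinase K, 1 h at 37 °C. Alkali-denatured with NaOH/EDTA/sucrose/bromophenol blue, then run on neutral agarose gel.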

Experiment [2] in a line: Cytotoxicity against human RPMI8402 cells after MTT assay. Format: functional, cell-based. The settings on record: RPMI 8402. The method, boiled down: (§1)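 Suspension cultures at 37 °C, 5% CO2, in RPMI with 10% heat-inactivated FBS, 2 mM L-glutamine, penicillin and streptomycin. Continuous 4-day exposure to a range of drug concentrations, then MTT read-out to give IC50. Drug-free control included. At least two runs, six replicate wells each.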

A short description of experiment [3]: Cytotoxicity against camptothecin-resistant human CPT-K5 cells after MTT assay. The experiment is classed as functional, cell-based. The method, boiled down: as §1
(Tetrazolium dyes change colour on reduction, which living cells bring about.)

Experiment [4] concerns P388. The experiment can be described thus: Cytotoxicity against mouse P388 cells after MTT assay. The experiment is classed as functional, cell-based. An outline of the steps:
as §1

A short description of experiment [5]: Cytotoxicity against camptothecin-resistant and TOP1 deficient mouse P388/CPT45 cells after MTT assay. Format: functional, cell-based. The settings on record: P388CPT45. An outline of the steps:
as §1

Experiment [6] is described as follows: Cytotoxicity against human KB3-1 cells after MTT assay. Format: functional, cell-based. The settings on record: KB 3-1. The method, boiled down: (§2)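 IC50 after continuous 4-day exposure to varying drug concentrations, with MTT read at the end of day 4. A drug-free control was included. At least two runs, each in six replicate wells.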
Experiment [7] in a line: Cytotoxicity against multidrug resistant human KBV-1 cells overexpressing MDR1 after MTT assay. Format: functional, cell-based. The settings on record: KB-V1. The method, boiled down:
as §2

The nature of experiment [8]: Cytotoxicity against multidrug resistant human KBH5.0 cells overexpressing BCRP after MTT assay. The settings on record: KBH5.0 cell. Format: functional, cell-based. The method, boiled down: as §2
The test system of experiment [9] is MDA-MB-435 (human). Briefly: Antitumor activity against human MDA-MB-435 cells xenografted in NCR/NU NU mouse assessed as tumor volume measured on day 7 initially dosed at 2 mg/kg, ip qd x 5/week for 2 weeks and was gradually increased to 6 mg/kg x 5/week schedule.
Experiment [10] relates to MDA-MB-435 (human). Briefly: Antitumor activity against human MDA-MB-435 cells xenografted in NCR/NU NU mouse assessed as tumor volume measured on day 42 initially dosed at 2 mg/kg, ip qd x 5/week for 2 weeks and was gradually increased to 6 mg/kg x 5/week schedule.
For experiment [11], the system named is MDA-MB-435 (human). The experiment can be described thus: Antitumor activity against human MDA-MB-435 cells xenografted in NCR/NU NU mouse assessed as tumor volume measured on day 49 initially dosed at 2 mg/kg, ip qd x 5/week for 2 weeks and was gradually increased to 6 mg/kg x 5/week schedule.
In experiment [12] the test system is MDA-MB-435 (human). Briefly: Antitumor activity against human MDA-MB-435 cells xenografted in NCR/NU NU mouse assessed as tumor volume measured on day 14 initially dosed at 2 mg/kg, ip qd x 5/week for 2 weeks and was gradually increased to 6 mg/kg x 5/week schedule. On the technique in general: A xenograft is tissue or cells of one species grown in another, often human tumour cells in immunodeficient mice.

The test system of experiment [13] is MDA-MB-435 (human). Briefly: Antitumor activity against human MDA-MB-435 cells xenografted in NCR/NU NU mouse assessed as tumor volume measured on day 21 initially dosed at 2 mg/kg, ip qd x 5/week for 2 weeks and was gradually increased to 6 mg/kg x 5/week schedule.
The subject of experiment [14] is MDA-MB-435 (human). Briefly: Antitumor activity against human MDA-MB-435 cells xenografted in NCR/NU NU mouse assessed as tumor volume measured on day 28 initially dosed at 2 mg/kg, ip qd x 5/week for 2 weeks and was gradually increased to 6 mg/kg x 5/week schedule.
Experiment [15] relates to MDA-MB-435 (human). Briefly: Antitumor activity against human MDA-MB-435 cells xenografted in NCR/NU NU mouse assessed as tumor volume measured on day 35 initially dosed at 2 mg/kg, ip qd x 5/week for 2 weeks and was gradually increased to 6 mg/kg x 5/week schedule.
[16] abbreviates: in the assay text read “relative to topotecan” for “relative to camptothecin”.

In general, IC50 refers to the concentration that gives 50% inhibition. A higher IC50 goes with weaker potency.

Regarding `CCOc1cc2c(=O)n(CCN(C)C)c3c4cc5c(cc4ncc3c2cc1OCC)OCO5`, the Activity in experiment [1] was above 10. Besides, the IC50 is 150 nM in experiment [2]; 140 nM in experiment [3]; 15 nM in experiment [4]; 13 nM in [5]; 70 nM in experiment [6]; 190 nM in experiment [7]. The IC50 in experiment [8] was 100 nM.

On to `CC[C@@]1(O)C(=O)OCc2c1cc1n(c2=O)Cc2cc3c(CN(C)C)c(O)ccc3nc2-1` [TOPOTECAN], for which the Activity in [1] (setting [16]) worked out at 1. In addition, the concentration for half-maximal inhibition (IC50) is 21 nM in [2]; above 10000 nM in experiment [3]; above 10000 nM in experiment [5]; 40 nM in experiment [6]; 440 nM in experiment [8].

On to `CCN(CCn1c(=O)c2cc(OC)c(OC)cc2c2cnc3cc4c(cc3c21)OCO4)CC(F)(F)F`, for which the Activity in [1] (setting [16]) was above 10; in experiment [9] it was 127 mm3; in [10] it was 543 mm3; in experiment [11], 718 mm3; in experiment [12], 176 mm3; in experiment [13] it was 268 mm3. Also, the Activity in [14] is on record as 310 mm3; in [15] it was 435 mm3. In addition, the IC50 in experiment [2] was 700 nM; in experiment [3] it was above 10000 nM; in experiment [4], 610 nM; in experiment [5] it was above 10000 nM; in experiment [6] it was 650 nM; in [7] it was 2900 nM. The compound also displayed an IC50 in experiment [8] of 750 nM.

With `COc1cc2c(=O)n(CCN(CC(F)(F)F)C(C)C)c3c4cc5c(cc4ncc3c2cc1OC)OCO5`, the Activity in experiment [1] (setting [16]) was above 10. Besides, the IC50 in experiment [2] is 1900 nM; in [3], above 10000 nM; in experiment [4] it was 1100 nM; in experiment [5] it was above 10000 nM; in experiment [6], 1000 nM; in experiment [7] it was 4400 nM. The concentration for half-maximal inhibition (IC50) in experiment [8] turned out to be 1100 nM.

Turning to `COc1cc2c(=O)n(CCN(C)CC(F)(F)F)c3c4cc5c(cc4ncc3c2cc1OC)OCO5`, in [1] (setting [16]), the Activity is above 10. Moreover, the half-inhibitory concentration (IC50) in [2] was 250 nM; in experiment [3], above 10000 nM; in experiment [4], 250 nM; in experiment [5] it was above 10000 nM; in [6], 410 nM; in experiment [7] it was 1000 nM. In addition, in experiment [8], half-maximal inhibition (IC50) required 630 nM.

In the case of `C#CCN(CC)CCn1c(=O)c2cc(OC)c(OC)cc2c2cnc3cc4c(cc3c21)OCO4`, the Activity is above 10 in experiment [1] (setting [16]); 115 mm3 in [9]; 349 mm3 in [10]; 488 mm3 in experiment [11]; 106 mm3 in [12]; 170 mm3 in [13]. In addition, the Activity in experiment [14] is 204 mm3; in [15], 331 mm3. Also, the IC50 in experiment [2] was 17 nM; in [3], above 10000 nM; in [4], 35 nM; in experiment [5], 2300 nM; in [6], 70 nM; in [7], 100 nM. The same compound had an IC50 in experiment [8] of 110 nM.

As for `COc1cc2c(=O)n(CCN(C)CC#N)c3c4cc5c(cc4ncc3c2cc1OC)OCO5`, the Activity in [1] (setting [16]) was below 0.2; in experiment [9] it was 149 mm3; in experiment [10] it was 669 mm3; in experiment [11], 919 mm3; in [12], 222 mm3; in experiment [13], 370 mm3. Besides, the Activity in experiment [14] worked out at 392 mm3; in [15] it was 528 mm3. The half-inhibitory concentration (IC50) in [2] amounted to 4 nM; in [3], 980 nM; in experiment [4], 3 nM; in experiment [5] it was 220 nM; in [6], 5 nM; in [7] it was 43 nM. The IC50 in experiment [8] stood at 27 nM.

For `CC[C@@]1(O)C(=O)OCc2c1cc1n(c2=O)Cc2cc3ccccc3nc2-1` [CAMPTOTHECIN], the figures for the IC50 in experiment [2], in experiment [3] and in experiment [5] were 6 nM, above 10000 nM and above 10000 nM, respectively.
